Experimental data of several laboratories.
Lines come from different studies, so protocols differ.
Target: Beta-adrenergic receptor kinase 1 (GRK2, Homo sapiens, UniProt P25098)
Sequence (P25098 1-689, as in one of the studies): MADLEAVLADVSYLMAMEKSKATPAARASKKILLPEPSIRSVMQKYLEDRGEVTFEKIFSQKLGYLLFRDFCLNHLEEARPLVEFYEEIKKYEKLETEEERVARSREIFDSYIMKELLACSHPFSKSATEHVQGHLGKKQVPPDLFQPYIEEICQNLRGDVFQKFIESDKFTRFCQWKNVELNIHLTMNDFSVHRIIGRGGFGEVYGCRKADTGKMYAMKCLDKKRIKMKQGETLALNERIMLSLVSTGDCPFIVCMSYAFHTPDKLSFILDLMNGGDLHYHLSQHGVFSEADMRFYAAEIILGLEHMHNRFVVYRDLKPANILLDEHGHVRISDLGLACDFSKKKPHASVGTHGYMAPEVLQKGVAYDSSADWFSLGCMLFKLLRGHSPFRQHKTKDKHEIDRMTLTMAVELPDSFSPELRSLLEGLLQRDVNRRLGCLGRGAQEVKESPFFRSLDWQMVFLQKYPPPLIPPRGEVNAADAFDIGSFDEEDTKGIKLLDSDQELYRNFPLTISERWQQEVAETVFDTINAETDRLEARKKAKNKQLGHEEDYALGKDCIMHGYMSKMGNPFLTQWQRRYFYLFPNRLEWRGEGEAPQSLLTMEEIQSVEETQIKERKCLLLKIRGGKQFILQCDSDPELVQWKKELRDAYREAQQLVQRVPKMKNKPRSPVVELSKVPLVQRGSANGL

Cc1ccc(C(=O)NCc2ccsc2)cc1C#Cc1cn(C(C)C)c2ncnc(N)c12 gave an activity vs control of 101% (enzyme activity; inhibitor; 1 µM).
CC1CCCN1c1nccc(-c2cnn3ncccc23)n1 (stereo not shown) has a remaining binding of 69% (binding; competition with immobilised ligand; 1 µM).
Cc1ccc(C(=O)Nc2ccc(CN3CCN(C)CC3)c(C(F)(F)F)c2)cc1C#Cc1cnc2cccnn12 gave a remaining activity of 77% (enzyme activity; inhibitor; 23.5 nM).
With CC(C)(C)c1nc(-c2cccc(NS(=O)(=O)c3c(F)cccc3F)c2F)c(-c2ccnc(N)n2)s1 the remaining activity was 95% (enzyme activity; inhibitor; radiometric; 1 µM).
For c1ccc(CNc2nc(N3CCOc4ccccc43)nc3c2CCCC3)cc1, the inhibition was -6.7% (target engagement in cells; inhibitor; chemoproteomics; 20 mM).
O=C(Nc1cccnn1)N1CC(C/C=C/c2cncc(Oc3ccc(C(F)(F)F)cn3)n2)C1 has a remaining binding of 96% (cell-free assay; competition with immobilised ligand; 1 µM).
The inhibition of COc1cc2ncnc(Nc3ccc(Oc4ccccc4)cc3C)c2cc1OC is reported as -1% (enzyme activity; inhibitor; 1 µM).
The remaining binding of O=C(NC[C@@H]1[C@H]2CN(C(=O)OCc3cc(C(F)(F)F)cc(C(F)(F)F)c3)C[C@@H]12)c1ccc2[nH]nnc2c1 is reported as 71% (cell-free assay; competition with immobilised ligand; 1 µM).
COc1cc(Cl)c(C(=O)N[C@@H](CN[C@H]2CC[C@@H](N)CC2)Cc2ccc(C#N)cc2)cc1-c1ccc(CN[C@H](C)c2ccc(C)cc2)o1 has a remaining activity of 105% (enzyme activity; inhibitor; 1 µM).
O=C(NS(=O)(=O)c1ccc(NCC2CCOCC2)c([N+](=O)[O-])c1)c1ccc(N2CCN(Cc3ccc(C(F)(F)F)cc3-c3ccc(Cl)cc3)CC2)cc1Oc1cnc2[nH]ccc2c1 gave a remaining binding of 91% (cell-free assay; competition with immobilised ligand; 1 µM).
For O=C1Nc2ccc(Cl)cc2C1=Cc1cc(Cl)c(O)c(Cl)c1, the remaining signal was 93.4% (cell-free assay; 0.5 µM).
For Cc1sc(C(=O)NC2COC2)cc1-n1cc(NC(=O)Nc2c(F)cccc2Cl)cn1, the remaining activity was 106% (enzyme activity; inhibitor; 10 µM).
CCc1ccccc1C(=O)Nc1n[nH]c2c(C)c(F)c(C3C(C#N)=C(C)N(C)C(C)=C3C#N)cc12 gave a remaining binding of 100% (cell-free assay; competition with immobilised ligand; 1 µM).
With Nc1ncnc2occ(-c3ccc(NC(=O)Nc4cc(C(F)(F)F)ccc4F)cc3)c12 the remaining signal was 81% (cell-free assay; inhibitor; 20 µM).
With COc1cccc2c(NCc3ccccc3)nc(-n3c(N)nc4ccccc43)nc12 the inhibition was -14.5% (target engagement in cells; inhibitor; chemoproteomics; 20 mM).
O=C(NCc1ncc(C(F)(F)F)cc1Cl)c1ccc2c(c1)C1(CCS(=O)(=O)CC1)[C@H](C1CC1)N2S(=O)(=O)c1ccc(F)cc1 gave a remaining binding of 56% (cell-free assay; competition with immobilised ligand; 1 µM).
